Test results as given in PMC8193639 (Journal of the American Chemical Society, 2021).

How the values were obtained:
[1] = target: T1, Pin1_72/14-3-3γ complex (Homo sapiens, UniProt P61981); test: FA protein titration of 14-3-3γ in presence of 100 μM compound; format: binding
[2] = target: T2, 14-3-3/ERα complex (Homo sapiens, UniProt P61981); test: Selectivity panel, FA protein titration; format: binding; conditions: 100 μM compound; C-terminal phosphorylation motif
T2 sequence (P61981 1-247): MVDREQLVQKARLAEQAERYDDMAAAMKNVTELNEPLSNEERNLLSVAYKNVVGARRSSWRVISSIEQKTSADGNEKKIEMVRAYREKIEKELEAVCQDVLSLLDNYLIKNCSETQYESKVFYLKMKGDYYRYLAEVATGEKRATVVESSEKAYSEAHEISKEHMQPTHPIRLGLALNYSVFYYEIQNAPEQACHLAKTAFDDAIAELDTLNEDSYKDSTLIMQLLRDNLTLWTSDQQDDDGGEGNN

[3] = tested on: AS160/14-3-3γ complex; test: Selectivity panel, FA protein titration; format: binding; conditions: 100 μM fragment; Phe +1
[4] = target: T1, Pin1_72/14-3-3γ complex; test: biochemical
[5] = target: 14-3-3/Pin1_72 complex (Homo sapiens, UniProt P61981); test: Cooperativity analysis, 2D FA protein titrations; format: binding
[6] = target: T3, 14-3-3γ (Homo sapiens, UniProt P61981); test: Thermal shift assay, 14-3-3γ alone; format: binding; conditions: compound added to 14-3-3γ alone
T3 sequence (P61981 1-247): T2 sequence (P61981 1-247)
How it was run: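 Thermal shift assay as an orthogonal check of complex stabilization. Read-out is the 14-3-3γ melting temperature with test compound present. Protein is either alone or with acetylated Pin1 peptide added at 5 or 50 equiv.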

[7] = target: T4, C-Raf/14-3-3γ (Homo sapiens, UniProt P61981); test: Selectivity panel, FA protein titration; format: binding; conditions: 100 μM fragment; Thr +1
T4 sequence (P61981 1-247): T2 sequence (P61981 1-247)

[8] = target: T5, B-Raf_729/14-3-3γ (Homo sapiens, UniProt P61981); test: Selectivity panel, FA protein titration; format: binding; conditions: 100 μM fragment; Glu +1
T5 sequence (P61981 1-247): T2 sequence (P61981 1-247)

[9] = target: T6, TBC1D237/14-3-3γ (Homo sapiens, UniProt P61981); test: Selectivity panel, FA protein titration; format: binding; conditions: 100 μM fragment; Gln +1
T6 sequence (P61981 1-247): T2 sequence (P61981 1-247)

[10] = target: T7, ERRγ_179/14-3-3γ (Homo sapiens, UniProt P61981); test: Selectivity panel, FA protein titration; format: binding; conditions: 100 μM fragment; Cys +1
T7 sequence (P61981 1-247): T2 sequence (P61981 1-247)

[11] = target: T8, Mypt1_472/14-3-3γ (Homo sapiens, UniProt P61981); test: Selectivity panel, FA protein titration; format: binding; conditions: 100 μM fragment; Ser +1
T8 sequence (P61981 1-247): T2 sequence (P61981 1-247)

[12] = tested on: Abl1pT735/14-3-3γ; test: Selectivity panel, FA protein titration; format: binding; conditions: 100 μM fragment; Leu +1
[13] = tested on: p65pS45/14-3-3γ; test: Selectivity panel, FA protein titration; format: binding; conditions: 100 μM fragment; Ile +1
[14] = tested on: CFTRpS753/14-3-3γ; test: Selectivity panel, FA protein titration; format: binding; conditions: 100 μM fragment; Val +1

Row | Compound | Kd [1] [µM] | SF (stabilization factor) ([1]; KD,DMSO/KD,compound, internal DMSO control, 100 μM fragment) [fold] | SF / complex stabilization [2] | SF / complex stabilization [3] [fold] | EC50 [4] [µM] | concentration necessary to induce a 2-fold increase in PPI stabilization [5] [µM] | effect on 14-3-3 melting temperature [6] | SF / complex stabilization [7] | SF / complex stabilization [8] | SF / complex stabilization [9] | SF / complex stabilization [10] | SF / complex stabilization [11] | SF / complex stabilization [12] | SF / complex stabilization [13] | SF / complex stabilization [14]
1 | O=Cc1ccc(-n2ccnc2-c2ccccc2)cc1Br [fragment 13] | 2.16 ± 0.123 | 10.8 | not responsive to fragment stabilization | 1.2 to 2.7 | 101 ± 6 |  |  |  |  |  |  |  |  |  | 
2 | C=CC(C)(C)OC[C@H]1O[C@H](O[C@@H]2C3=C([C@H](C)COC(C)=O)C[C@H](O)[C@]3(C)/C=C3/[C@@H](COC)CC[C@H]3[C@@H](C)[C@H]2O)[C@H](O)[C@@H](OC(C)=O)[C@@H]1O [FCA, fusicoccin A, reference compound] |  |  | 160 fold |  |  |  |  |  |  |  |  |  |  |  | 
3 | O=Cc1ccc(-n2ccnc2-c2ccc(F)cc2F)cc1Br [fragment 28] |  |  | not responsive to fragment stabilization | 1.2 to 2.7 | 79 ± 3 | 1 | no significant effect | abolishes any stabilizing effect | no significant stabilization | no significant stabilization | no significant stabilization | no significant stabilization | some stabilizing activity | some stabilizing activity | some stabilizing activity
4 | O=Cc1ccc(-n2ccnc2-c2cc(Br)ccc2F)cc1Br [fragment 27] |  |  | not responsive to fragment stabilization | 1.2 to 2.7 | 118 ± 7 |  | no significant effect | abolishes any stabilizing effect | no significant stabilization | no significant stabilization | no significant stabilization | no significant stabilization | no significant complex stabilization | no significant complex stabilization | 
5 | Cc1cn(-c2ccc(C=O)cc2)cn1 [fragment 4] |  |  |  |  | > 1000 |  |  |  |  |  |  |  |  |  | 
